Measurements: ChEMBL document CHEMBL3826935, “Synthesis and Pharmacology of (Pyridin-2-yl)methanol Derivatives as Novel and Selective Transient Receptor Potential Vanilloid 3 Antagonists” (J Med Chem, 2016)

Legend:
Liver microsome [1] = assay: Drug metabolism in rat liver microsomes assessed as cyclobutane ring oxidation after 1 hr by HPLC analysis; type: ADME
Outline: (§1)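 Compound incubated in rat liver microsomes for 1 h at 37 °C. Metabolite distribution analysed by HPLC; metabolite structures assigned by 1H NMR.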

Liver microsome [2] = assay: Drug metabolism in rat liver microsomes assessed as aromatic ring oxidation after 1 hr by HPLC analysis; type: ADME; outline: as §1
Liver microsome [3] = assay: Drug metabolism in rat liver microsomes assessed as alcohol group oxidation after 1 hr by HPLC analysis; type: ADME; outline: as §1
[4] = biological target: T1, Transient receptor potential cation channel subfamily V member 3 (Homo sapiens) (UniProt Q8NET8); assay: (§2) Antagonist activity at human TRPV3 expressed in recombinant HEK293 cells assessed as inhibition of 2-APB induced calcium flux by FLIPR analysis; type: cell-based
T1 sequence (whole entry): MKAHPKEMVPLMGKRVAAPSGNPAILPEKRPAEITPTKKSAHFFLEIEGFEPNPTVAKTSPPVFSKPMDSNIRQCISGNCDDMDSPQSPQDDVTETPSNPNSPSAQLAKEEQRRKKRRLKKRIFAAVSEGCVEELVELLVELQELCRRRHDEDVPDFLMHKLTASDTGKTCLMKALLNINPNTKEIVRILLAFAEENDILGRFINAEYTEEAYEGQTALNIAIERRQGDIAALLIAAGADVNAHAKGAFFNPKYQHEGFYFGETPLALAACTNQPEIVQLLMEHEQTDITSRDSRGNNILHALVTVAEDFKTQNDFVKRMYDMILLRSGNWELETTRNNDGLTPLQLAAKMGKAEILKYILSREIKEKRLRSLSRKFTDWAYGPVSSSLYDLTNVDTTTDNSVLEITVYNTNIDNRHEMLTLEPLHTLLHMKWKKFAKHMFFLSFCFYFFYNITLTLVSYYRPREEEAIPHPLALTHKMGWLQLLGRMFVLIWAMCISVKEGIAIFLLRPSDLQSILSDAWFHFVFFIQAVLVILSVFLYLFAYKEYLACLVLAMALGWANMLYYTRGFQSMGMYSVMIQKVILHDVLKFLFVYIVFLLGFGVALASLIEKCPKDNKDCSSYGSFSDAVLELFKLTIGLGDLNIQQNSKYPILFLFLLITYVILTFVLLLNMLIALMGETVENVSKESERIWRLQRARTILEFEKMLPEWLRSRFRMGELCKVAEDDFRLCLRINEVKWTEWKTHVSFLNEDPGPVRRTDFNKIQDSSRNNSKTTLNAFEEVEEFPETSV
Outline: (§3)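 HEK293 cells stably expressing human TRPV3 (I25V variant), plated the day before in DMEM + 10% FBS at 37 °C, 5% CO2. Calcium 4 dye loaded in Ca/Mg-free HEPES D-PBS pH 7.4 for 1–2 h at room temperature. Compound dilutions added with 3 min baseline, then 2-APB at 60 µM final; Ca2+ flux read 3 min on FLIPR. Kb from at least duplicates, averaged across independent runs.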

[5] = biological target: T2, Transient receptor potential cation channel subfamily V member 3 (Homo sapiens, UniProt Q8NET8); assay: as §2; type: cell-based; outline: as §3
T2 sequence (Q8NET8 whole entry): T1 sequence (whole entry)

Liver microsome [6] = assay: Unbound intrinsic clearance in rat liver microsomes after 5 hrs by LC-MS/MS analysis; type: ADME
Outline: (§4)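 Microsomal stability run in an automated high-throughput plate format. Intrinsic clearance corrected for nonspecific microsomal binding using measured unbound fraction (fu,mic), reported as unbound Clint in L/h/kg.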

Liver microsome [7] = assay: Unbound intrinsic clearance in human liver microsomes after 5 hrs by LC-MS/MS analysis; type: ADME; outline: as §4
[8] = Fraction unbound in human plasma; type: ADME, cell-free
Rattus norvegicus [9] = species on record: Rattus norvegicus; assay: Cardiotoxicity in rat assessed as increase in cardiac contractility at plasma concentration of 4.7 ug/ml; type: toxicity, organism-based
Rattus norvegicus [10] = species on record: Rattus norvegicus; assay: Cardiotoxicity in rat assessed as increase in mean arterial pressure; type: toxicity, organism-based, Artery; settings: in vivo
[11] = biological target: T3, Nuclear receptor subfamily 1 group I member 2 (Homo sapiens, UniProt O75469); assay: Activation of human PXR; type: ADME; settings: for Activity: human
T3 sequence (O75469 whole entry): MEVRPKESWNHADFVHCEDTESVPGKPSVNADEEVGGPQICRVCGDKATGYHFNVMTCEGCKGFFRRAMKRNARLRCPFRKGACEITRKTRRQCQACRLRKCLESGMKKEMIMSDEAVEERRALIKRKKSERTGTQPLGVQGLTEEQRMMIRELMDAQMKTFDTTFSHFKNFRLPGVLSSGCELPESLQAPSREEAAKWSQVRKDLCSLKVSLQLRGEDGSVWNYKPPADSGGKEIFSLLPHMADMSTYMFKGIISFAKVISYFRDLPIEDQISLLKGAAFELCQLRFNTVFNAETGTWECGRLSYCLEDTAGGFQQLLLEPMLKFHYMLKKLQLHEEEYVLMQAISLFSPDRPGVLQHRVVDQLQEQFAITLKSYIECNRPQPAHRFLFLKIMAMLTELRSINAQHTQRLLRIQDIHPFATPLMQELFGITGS

[12] = Total plasma clearance in rat at 1 mg/kg, iv; type: ADME, organism-based
Outline: (§5)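 Rat pharmacokinetics: iv dose 1 mg/kg; po dose 1 or 2 mg/kg depending on compound. AUC taken over 0–8 h. Unbound parameters calculated using plasma free fraction.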

[13] = […] plasma clearance in rat at 1 mg/kg, iv; type: ADME, organism-based; settings: read-out: CL free (converted); outline: as §5
[14] = Volume of distribution at steady state in rat at 1 mg/kg, iv or 1 mg/kg, po; type: ADME, organism-based; settings: in vivo, read-out: Vdss; outline: as §5
[15] = Half life in rat at 1 mg/kg, iv; type: ADME, organism-based; settings: in vivo; outline: as §5
[16] = Cmax in rat at 1 mg/kg, iv or 1 mg/kg, po; type: ADME, organism-based; settings: in vivo; outline: as §5
[17] = AUC(0 to 8 hrs) in rat at 1 mg/kg, po; type: ADME, organism-based; parameters: time < 6 hr, dose 1 mg/kg, route oral; settings: in vivo; outline: as §5
Rattus norvegicus [18] = assay: Unbound AUC(0 to 8 hrs) in rat at 1 mg/kg, po; type: ADME, organism-based; settings: in vivo; outline: as §5
[19] = Oral bioavailability in rat at 1 mg/kg; type: ADME, organism-based; settings: in vivo; outline: as §5
[20] = biological target: T1, Transient receptor potential cation channel subfamily V member 3 (Homo sapiens); assay: Antagonist activity at human TRPV3 expressed in recombinant HEK293 cells assessed as free plasma level adjusted concentration for inhibition of 2-APB induced calcium flux by FLIPR analysis; type: cell-based
Outline: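 FLIPR Kb from the 2-APB (60 µM final) Ca2+ flux assay in human TRPV3 HEK293 cells, converted to an unbound value using the measured free fraction in plasma.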

Plasma = assay: Plasma concentration in rat; type: ADME, cell-free

| Structure (SMILES) | Kb [4] [µM] | CL free (Liver microsome [6]) [L/h/kg] | CL free (Liver microsome [7]) [L/h/kg] | Activity [11] | Activity (Rattus norvegicus [9]) | Activity (Rattus norvegicus [10]) | further results |
| --- | --- | --- | --- | --- | --- | --- | --- |
| O[C@H](c1ccccn1)C1(c2ccc(Cl)c(Cl)c2)CCC1 | 0.08 | 151 | 41 | – | – | – | Drug metabolism (Liver microsome [1]): metabolite_detected; Drug metabolism (Liver microsome [2]): metabolite_detected; Drug metabolism (Liver microsome [3]): metabolite_detected; IC50 [5]: 0.16 µM; fraction unbound [8]: 0.007 |
| C[C@]1(O)C[C@](c2ccc(C(F)(F)F)cc2)([C@H](O)c2ccccn2)C1 | 4.79 | 6 | 2 | Not Active | Non-toxic | Non-toxic | – |
| C[C@]1(O)C[C@@](c2cc(C(F)(F)F)ccn2)([C@H](O)c2ccccn2)C1 | 0.73 | 7 | 2 | Not Active | Non-toxic | Non-toxic | – |
| C[C@]1(O)C[C@@](c2ccc(OC(F)(F)F)cc2)([C@@H](O)c2ccccn2)C1 | > 10.4 | 6 | 3 | Not Active | Non-toxic | Non-toxic | – |
| C[C@]1(c2ccc(OC(F)(F)F)cc2)C[C@](O)(c2ccccn2)CO1 (single isomer, unassigned) | 0.42 | 10 | 7 | – | – | – | clearance [12]: 0.6 L/h/kg; clearance [13]: 17.6 L/h/kg; Vd [14]: 3.2 L/kg; half-life [15]: 3.8 h; Cmax [16]: 0.13 µg/mL; AUC(0-t) at 6 h [17]: 0.93 µg·h/mL; fAUC (Rattus norvegicus [18]): 0.03 µg·h/mL; bioavailability [19]: 56%; Kb [20]: 12 µM; fraction unbound [8]: 0.06 |
| O[C@H](c1ccccn1)C1(c2ccc(OC(F)(F)F)cc2)CC(F)(F)C1 | 0.04 | 12 | 11 | – | 29% | 16% | Cp (Plasma): 4.7 µg/mL; EC50 [11]: 5.7 µM |
| O[C@H](c1ccccn1)[C@]1(c2cc(C(F)(F)F)ccn2)C[C@@H](O)C1 | 0.32 | 3 | 2 | Not Active | Non-toxic | Non-toxic | – |

The next lines start with results.

| Kb [4] [µM] | CL free (Liver microsome [6]) [L/h/kg] | CL free (Liver microsome [7]) [L/h/kg] | Activity [11] | Structure (SMILES) | Activity (Rattus norvegicus [9]) | Activity (Rattus norvegicus [10]) | further results |
| --- | --- | --- | --- | --- | --- | --- | --- |
| 1.31 | 3 | 7 | Not Active | C[C@]1(O)C[C@](c2cccc(OC(F)(F)F)c2)([C@H](O)c2ccccn2)C1 | Non-toxic | Non-toxic | – |
| 0.53 | 12 | 5 | Not Active | O[C@H](c1ccccn1)[C@]1(c2ccnc(C(F)(F)F)c2)C[C@@H](O)C1 | Non-toxic | Non-toxic | – |
| > 9.1 | 6 | 2 | Not Active | C[C@]1(O)C[C@](c2cc(C(F)(F)F)ccn2)([C@@H](O)c2ccccn2)C1 | Non-toxic | Non-toxic | – |
| 0.5 | 5 | 4 | Not Active | C[C@]1(O)C[C@](c2ccnc(C(F)(F)F)c2)([C@H](O)c2ccccn2)C1 | Non-toxic | Non-toxic | – |
| 0.09 | 11 | 8 | Not Active | O[C@H](c1ccccn1)[C@]1(c2cccc(C(F)(F)F)c2)C[C@H](O)C1 | Non-toxic | Non-toxic | – |
| 0.27 | 3 | 2 | Not Active | O[C@H](c1ccccn1)[C@]1(c2cc(C(F)(F)F)ccn2)C[C@H](O)C1 | Non-toxic | Non-toxic | – |
